Consider five compounds from ChEMBL document CHEMBL1147589, “Abeta aggregation inhibitors. Part 1: Synthesis and biological activity of phenylazo benzenesulfonamides” (Bioorg Med Chem Lett, 2004).

Bounds are passed on as bounds.

Data set [1] is filed under the species Rattus norvegicus. The data set is described as follows: Evaluated for neurotoxicity by inhibition of neuron viability in rat cortical neurons expressed as IC50. The data set is classed as functional. In a few lines: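 Cortical neurons were incubated with the compound at various concentrations, and viability was measured by MTT reduction with OD at 600 nm on an ELISA reader. IC50 is the concentration inhibiting neuron viability by 50%. Values are averages of three separate experiments.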

The species entered for data set [2] is Rattus norvegicus. Nature of the data set: Effective concentration required to inhibit A-beta-40 fibril formation […]. The data set is classed as functional. In outline: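 Thioflavin-T binding assay of Aβ40 aggregation. Aβ40 (25) was incubated with the compound at various concentrations in 50 mM TBS, pH 7.4, at 37 °C for 2 days. Fluorescence was read at Ex 450/Em 482 and scaled to Aβ40 alone (100%). EC50 is the concentration inhibiting aggregation by 50%. Values are averages of three separate experiments.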

Data set [3] is described as follows: Therapeutic index expressed as the ratio of IC50 to EC50. Particulars: rat; read-out: Therapeutic index. In outline:
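Therapeutic index = IC50/EC50. IC50 is the concentration inhibiting neuron viability by 50% in the MTT reduction assay on cortical neurons. EC50 is the concentration inhibiting Aβ40 aggregation by 50% in the thioflavin-T assay (25 Aβ40, TBS pH 7.4, 37 °C, 2 days). Both were determined at various compound concentrations in three separate experiments.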

Usually IC50 stands for the concentration at which inhibition is half-maximal. A low value points to greater potency in that assay. One may read the EC50 as the concentration giving half of the maximal effect. A high value points to weaker potency. `Nc1ccc(/N=N/c2ccc(S(N)(=O)=O)cc2)cc1` came in with a half-inhibitory concentration (IC50) in the data set listed under Rattus norvegicus [1] of more than 100 µM. Further, in the data set filed under Rattus norvegicus [2], the EC50 came out at 100 µM.

In the data set listed under Rattus norvegicus [1], `CSc1cc(N)ccc1/N=N/c1ccc(S(N)(=O)=O)cc1` yielded an IC50 of more than 100 µM. For the same compound, the selectivity ratio in data set [3] was more than 1.76. The compound also displayed an EC50 in the data set filed under Rattus norvegicus [2] of 56.8 µM.

In the data set filed under Rattus norvegicus [1], `NS(=O)(=O)c1ccc(/N=N/c2ccc(NCS(=O)(=O)O)cc2)cc1` returned an IC50 of more than 100 µM. Also, the selectivity ratio in data set [3] is more than 1.29. Moreover, in the data set filed under Rattus norvegicus [2], it took 77.2 µM to reach a half-maximal effect (EC50).

`CCN(CC)CCNc1ccc(/N=N/c2ccc(S(N)(=O)=O)cc2)c2ccccc12` came in with an IC50 in the data set listed under Rattus norvegicus [1] of 22.1 µM. Moreover, the selectivity ratio in data set [3] amounted to 1.47. Further, the EC50 in the data set listed under Rattus norvegicus [2] was determined as 15.1 µM.

`CN(C)c1ccc(/N=N/c2ccc(S(N)(=O)=O)cc2)cc1`: the IC50 in the data set listed under Rattus norvegicus [1] was more than 100 µM. The selectivity ratio in data set [3] was more than 7.75. In addition, the EC50 in the data set listed under Rattus norvegicus [2] stood at 12.9 µM.
